Source: ChEMBL document CHEMBL4266004, “Series of Alkynyl-Substituted Thienopyrimidines as Inhibitors of Protozoan Parasite Proliferation” (ACS Med Chem Lett, 2018)
Activity calls are given as the source filed them. The calls are words filed in the database; no cut-off is given here.

Tests used:
[1] = Selectivity index, ratio of TC50 for mouse NIH/3T3 cells to EC50 for Trypanosoma cruzi Tulahuen intracellular amastigote harboring beta-galactosidase; format: toxicity, cell-based; details: read-out: Selectivity Index
In short: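 NIH 3T3 cells, the host line for intracellular T. cruzi amastigote culture, tested for toxicity. Selectivity = NIH3T3 TC50 / T. cruzi EC50.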

[2] = Selectivity index, ratio of TC50 for human HepG2 cells to EC50 for Plasmodium falciparum D6 trophozoites; format: toxicity; details: read-out: Selectivity Index
In short: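 P. falciparum D6 screened in duplicate or quadruplicate. Selectivity = HepG2 TC50 / P. falciparum EC50.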

[3] = Selectivity ratio of EC50 for antimalarial activity against Plasmodium falciparum C235 trophozoites to EC50 for atimalarial activity against Plasmodium falciparum D6 trophozoites; format: functional
[4] = Selectivity ratio of EC50 for antimalarial activity against Plasmodium falciparum W2 trophozoites to EC50 for atimalarial activity against Plasmodium falciparum D6 trophozoites; format: functional
Plasmodium falciparum = assay: Antimalarial activity against Plasmodium falciparum D6 trophozoites after 72 hrs by SYBR Green I dye-based fluorescence assay; format: functional, organism-based; details: D6, 72 h
In short: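 P. falciparum D6 strain; compounds run in duplicate or quadruplicate; EC50 determined from dose-response.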

[5] = system: Trypanosoma brucei brucei; assay: Antitrypanosomal activity against Trypanosoma brucei brucei 427 at 5 uM after 48 hrs by presto blue dye based fluorescence assay relative to control; format: functional
In short: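 Single-concentration screen of bloodstream T. brucei cultures at 5 μM, 5 × 10^4 cells/mL; percent proliferation inhibition recorded.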

[6] = Selectivity index, ratio of TC50 for human HepG2 cells to EC50 for Leishmania major intracellular amastigotes harboring luciferase infected in mouse RAW264.7 cells; format: toxicity, cell-based; details: read-out: Selectivity Index
In short: (§1)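 L. major amastigotes screened in duplicate or quadruplicate. Selectivity derived as HepG2 TC50 / L. major EC50.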

[7] = Cytotoxicity against mouse NIH/3T3 cells; format: cell-based, NIH3T3; details: read-out: TC50 (the source's name)
Trypanosoma cruzi = assay: Antitrypanosomal activity against Trypanosoma cruzi Tulahuen intracellular amastigote harboring beta-galactosidase infected in mouse NIH/3T3 cells after 96 hrs by CPRG reagent based assay; format: functional, organism-based; details: NIH3T3, 96 h
Leishmania major = assay: Antileishmanial activity against Leishmania major intracellular amastigotes harboring luciferase infected in mouse RAW264.7 cells after 96 hrs by luminescence assay; format: functional, organism-based; details: RAW264.7, 96 h; in short: as §1
[8] = Cytotoxicity against human HepG2 cells; format: cell-based; details: read-out: TC50 (the source's name)
[9] = Selectivity index, ratio of TC50 for human HepG2 cells to EC50 for Trypanosoma brucei brucei 427; format: toxicity; details: read-out: Selectivity Index
[10] = system: Trypanosoma brucei brucei; assay: Antitrypanosomal activity against Trypanosoma brucei brucei 427 after 48 hrs by presto blue dye based fluorescence assay; format: functional, organism-based; details: Trypanosoma brucei, 427, 48 h
Trypanosoma brucei [11] = assay: Antiparasitic activity against Trypanosoma brucei; format: functional, organism-based
Trypanosoma brucei [12] = assay: Antitrypanosomal activity against Trypanosoma brucei Lister 427 infected in Swiss Webster mouse assessed as reduction in parasitemia at 130 mg/kg, po via gavage once daily for 10 days starting from 24 hrs post infection measured on day 13 by hemocytometric method; format: functional, organism-based
In short: (§2)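 Mice, four per group, infected with 10^5 T. brucei Lister427 (day 0); from 24 h, 130 mg/kg by oral gavage once daily for 10 days in 10% NMP/90% PEG; controls received vehicle; parasitemia followed over time after infection; mean parasitemia compared by Student's t test.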

Mus musculus [13] = assay: Toxicity in Swiss Webster mouse infected with Trypanosoma brucei Lister 427 at 130 mg/kg, po via gavage once daily for 10 days starting from 24 hrs post infection; format: organism-based; details: in vivo
In short: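 Infected mice (four per group; 10^5 T. brucei Lister427) dosed orally 130 mg/kg once daily for 10 days from 24 h post-infection, vehicle 10% NMP/90% PEG; observed for signs of toxicity.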

Mus musculus [14] = assay: Time at which plasma concentration stays above in vitro antitrypanosomal EC50 in Swiss Webster mouse at 130 mg/kg, po by LC-MS/MS analysis; format: ADME, organism-based; details: in vivo
Trypanosoma brucei [15] = assay: Inhibition of transferrin-647 uptake in Trypanosoma brucei Lister 427 at 9.5 uM after 3 hrs by propidium iodide staining based flow cytometry; format: functional, organism-based
Trypanosoma brucei [16] = assay: Antitrypanosomal activity against Trypanosoma brucei Lister 427 assessed as increase in fraction of trypanosomes containing one 2K1N at 9.5 uM after 3 hrs by mCLING/DAPI staining based fluorescence microsocpic method; format: functional, organism-based
In short: (§3)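 Mid-log bloodstream T. brucei (5 × 10^5 cells/mL) exposed to compound or DMSO for 3 h, fixed, stained with mCLING plus DAPI for kinetoplast and nuclear DNA; kinetoplasts and nuclei per cell counted by fluorescence microscopy (n >120 cells); mean percentages over three biological replicates; distribution compared by Pearson χ2.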

Trypanosoma brucei [17] = assay: Antitrypanosomal activity against Trypanosoma brucei Lister 427 assessed as increase in fraction of trypanosomes containing one 2K2N at 9.5 uM after 3 hrs by mCLING/DAPI staining based fluorescence microsocpic method; format: functional, organism-based; in short: as §3
Trypanosoma brucei [18] = assay: Antitrypanosomal activity against Trypanosoma brucei Lister 427 infected in Swiss Webster mouse assessed as reduction in parasitemia at 130 mg/kg, po via gavage once daily for 10 days starting from 24 hrs post infection by hemocytometric method; format: functional, organism-based; in short: as §2
Trypanosoma brucei [19] = assay: Antitrypanosomal activity against Trypanosoma brucei Lister 427 infected in Swiss Webster mouse assessed as mouse survival at 130 mg/kg, po via gavage once daily for 10 days starting from 24 hrs post infection (reference value: 5 day); format: functional
In short: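 Mice, four per group, infected with 10^5 T. brucei Lister427 on day 0. From 24 h, oral gavage at 130 mg/kg once daily for 10 days in 10% NMP/90% PEG; controls received vehicle only. Parasitemia followed through and after dosing. Survival compared by chi-square analysis of Kaplan–Meier data.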

Trypanosoma brucei [20] = assay: Antitrypanosomal activity against Trypanosoma brucei Lister 427 assessed as reduction in fraction of trypanosomes containing one kinetoplast at 9.5 uM after 3 hrs by mCLING/DAPI staining based fluorescence microsocpic method; format: functional, organism-based; in short: as §3
Trypanosoma brucei [21] = assay: Antitrypanosomal activity against Trypanosoma brucei Lister 427 assessed as reduction in fraction of trypanosomes containing one nucleus at 9.5 uM after 3 hrs by mCLING/DAPI staining based fluorescence microsocpic method; format: functional, organism-based; in short: as §3

SMILES	selectivity ratio [1]	selectivity ratio [2]	Ratio EC50 [3]	Ratio EC50 [4]	EC50 (Plasmodium falciparum) [µM]	Activity [5] [%]	selectivity ratio [6]	CC50 [7] [µM]	EC50 (Trypanosoma cruzi) [µM]	EC50 (Leishmania major) [µM]	CC50 [8] [µM]	selectivity ratio [9]	EC50 [10] [µM]	further results
Fc1cccc(COc2ccc(Nc3ncnc4sc(C#CCN5CCNCC5)cc34)cc2Cl)c1	6.4	20	< 3	< 3	0.38	>75	0.85	3.9	0.61	9.1	7.7	4.1	1.9	
CN1CCN(CC#Cc2cc3c(Nc4ccc(OCc5cccc(F)c5)c(Cl)c4)ncnc3s2)CC1	1.9	58	< 3	< 3	0.26	>75	1.9	6.7	3.5	8.1	15	15	1	
CN1CCN(CC#Cc2cc3ncnc(Nc4ccc(OCc5cccc(F)c5)c(Cl)c4)c3s2)CC1	2.3	17	< 3	< 3	0.64	>75		4.8	2.1	> 15	11	4.3	2.5	
CCCN(CC#Cc1cc2c(Nc3ccc(OCc4cccc(F)c4)c(Cl)c3)ncnc2s1)CCC	1.3	21	< 3	< 3	0.8	0	12	2.2	1.7	1.4	17			
CS(=O)(=O)CCNCc1ccc(-c2ccc3ncnc(Nc4ccc(OCc5cccc(F)c5)c(Cl)c4)c3c2)o1 [LAPATINIB]														EC50 (Trypanosoma brucei [11]): 1.4 to 1.5 µM
Fc1cccc(COc2ccc(Nc3ncnc4cc(C#CCN5CCCC5)sc34)cc2Cl)c1	3.6	3.8			1.3	>75	1.2	6.4	1.8	4.1	4.9	18	0.28	
CN1CCN(CC#Cc2ccc3ncnc(Nc4ccc(OCc5cccc(F)c5)c(Cl)c4)c3c2)CC1	2.9	51	< 3	< 3	0.16	>75	0.8	7.2	2.5	10	8.2	8.2	1	
COCC#Cc1cc2ncnc(Nc3ccc(OCc4cccc(F)c4)c(Cl)c3)c2s1	> 1.6	> 5.6			5.9	>75	> 3.5	> 50	30.7	9.4	> 33	> 9.7	3.4	
Fc1cccc(COc2ccc(Nc3ncnc4cc(C#C[C@H]5CCCN5)sc34)cc2Cl)c1													0.26	Activity (Trypanosoma brucei [12]): inactive; Activity (Mus musculus [13]): Non-Toxic; Time (Mus musculus [14]): <= 4 hr; inhibition (Trypanosoma brucei [15]): inactive; Activity (Trypanosoma brucei [16]): Active; Activity (Trypanosoma brucei [17]): Active; Activity (Trypanosoma brucei [18]): Active; Survival (Trypanosoma brucei [19]): 7.5 days; Activity (Trypanosoma brucei [20]): Active; Activity (Trypanosoma brucei [21]): Active
Fc1cccc(COc2ccc(Nc3ncnc4sc(C#CCN5CCCC5)cc34)cc2Cl)c1		> 214	< 3	< 3	0.14	>75	> 7			4.3	> 30		> 2.5	
Fc1cccc(COc2ccc(Nc3ncnc4cc(C#C[C@@H]5CCCN5)sc34)cc2Cl)c1	2.7	10	< 3	< 3	0.94	>75	2.3	10	3.7	4.2	9.6	44	0.22	
